Calls of active or inactive are those of the source. The calls are words filed in the database; no cut-off is given here.
Assays:
Mus musculus [1] = test: Immunostimulatory activity in Kunming mouse implanted with mouse H22 cells assessed as increase in serum IL-2 level at 200 mg/kg, ig once daily for 12 days measured at 24 hrs post last dose by ELISA; format: functional, organism-based
In short: (§1)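 Serum came from H22 sc tumor-bearing mice dosed intragastrically once daily for 12 days, collected 24 h after the last dose from the orbital plexus (3000g, 10 min, stored at –80 °C). IL-2, IL-6, TNF-α, IFN-γ, VEGF and bFGF were measured by commercial ELISA kits following the manufacturer's protocol.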

Mus musculus [2] = test: Immunostimulatory activity in Kunming mouse implanted with mouse H22 cells assessed as increase in serum IL-6 level at 200 mg/kg, ig once daily for 12 days measured at 24 hrs post last dose by ELISA; format: functional, organism-based; in short: as §1
Mus musculus [3] = test: Toxicity in Kunming mouse implanted with mouse H22 cells assessed as increase in body weight at 200 mg/kg, ig once daily for 12 days measured every 3 days during compound dosing; format: organism-based; details: in vivo, po
In short: (§2)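 H22 sc tumor-bearing mice were dosed intragastrically once daily for 12 days (0.2 mL, n = 10). Mice were weighed every three days and doses adjusted accordingly. Body weight gain = (final – initial body weight)/initial body weight.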

Mus musculus [4] = test: Toxicity in Kunming mouse implanted with mouse H22 cells assessed as increase in body weight at 50 mg/kg, ig once daily for 12 days measured every 3 days during compound dosing; format: organism-based; details: in vivo, po; in short: as §2
H22 [5] = test: Antitumor activity against mouse H22 cells implanted in Kunming mouse assessed as tumor growth inhibition at 50 mg/kg, ig once daily for 12 days measured at 24 hrs post last dose relative to control; format: functional; details: H22, po, read-out: TGI
In short: (§3)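 Sc H22 implant (0.2 mL, 1 × 10^6 cells per mL, right axilla). Intragastric dosing started 3 days later, once daily for 12 days in 0.2 mL; saline control; 10 mice per group. Tumors were excised and weighed 24 h after the last dose. Inhibition rate = (1 – mean treated tumor weight/mean model tumor weight) × 100%. Caliper volume taken every 2 days as A × B2/2.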

H22 [6] = test: Antitumor activity against mouse H22 cells implanted in Kunming mouse assessed as tumor growth inhibition at 200 mg/kg, ig once daily for 12 days measured at 24 hrs post last dose relative to control; format: functional; details: H22, po, read-out: TGI; in short: as §3
H22 [7] = test: Antitumor activity against mouse H22 cells implanted in Kunming mouse assessed as tumor growth inhibition administered ig once daily for 12 days measured at 24 hrs post last dose; format: functional; in short: as §3
Mus musculus [8] = test: Immunosuppressive effect in Kunming mouse implanted with mouse H22 cells assessed as liver index at 50 mg/kg, ig once daily for 12 days measured at 24 hrs post last dose (reference value: 4.17 +/- 0.68%); format: ADME, organism-based; details: in vivo, po
Mus musculus [9] = test: Immunosuppressive effect in Kunming mouse implanted with mouse H22 cells assessed as liver index at 200 mg/kg, ig once daily for 12 days measured at 24 hrs post last dose (reference value: 4.17 +/- 0.68%); format: ADME, organism-based; details: in vivo, po
Mus musculus [10] = test: Immunosuppressive effect in Kunming mouse implanted with mouse H22 cells assessed as spleen index at 50 mg/kg, ig once daily for 12 days measured at 24 hrs post last dose (reference value: 0.54 +/- 0.09%); format: ADME, organism-based; details: in vivo, po
Mus musculus [11] = test: Immunosuppressive effect in Kunming mouse implanted with mouse H22 cells assessed as spleen index at 200 mg/kg, ig once daily for 12 days measured at 24 hrs post last dose (reference value: 0.54 +/- 0.09%); format: ADME, organism-based; details: in vivo, po
Mus musculus [12] = test: Immunosuppressive effect in Kunming mouse implanted with mouse H22 cells assessed as thymus index at 50 mg/kg, ig once daily for 12 days measured at 24 hrs post last dose (reference value: 0.13 +/- 0.06%); format: ADME, organism-based; details: in vivo, po
Mus musculus [13] = test: Immunosuppressive effect in Kunming mouse implanted with mouse H22 cells assessed as thymus index at 200 mg/kg, ig once daily for 12 days measured at 24 hrs post last dose (reference value: 0.13 +/- 0.06%); format: ADME, organism-based; details: in vivo, po
Mus musculus [14] = test: Hepatotoxicity in Kunming mouse implanted with mouse H22 cells assessed as increase in serum ALT level at 50 to 200 mg/kg, ig once daily for 12 days measured at 24 hrs post last dose; format: toxicity, organism-based; details: in vivo, po
In short: (§4)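 Mice bore sc H22 tumors and received intragastric doses once daily for 12 days (n = 10). Blood was drawn from the orbital venous plexus 24 h after the last dose. It was allowed to clot and centrifuged at 3000g for 10 min, and the serum was stored at –80 °C. AST, ALT, CRE, BUN and UA were measured with commercial kits.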

Mus musculus [15] = test: Hepatotoxicity in Kunming mouse implanted with mouse H22 cells assessed as increase in serum AST level at 50 to 200 mg/kg, ig once daily for 12 days measured at 24 hrs post last dose; format: toxicity, organism-based; details: in vivo, po; in short: as §4
Mus musculus [16] = test: Renal toxicity in Kunming mouse implanted with mouse H22 cells assessed as increase in serum BUN level at 50 to 200 mg/kg, ig once daily for 12 days measured at 24 hrs post last dose; format: organism-based; details: in vivo, po; in short: as §4
Mus musculus [17] = test: Renal toxicity in Kunming mouse implanted with mouse H22 cells assessed as increase in serum UA level at 50 to 200 mg/kg, ig once daily for 12 days measured at 24 hrs post last dose; format: organism-based; details: in vivo, po; in short: as §4
Mus musculus [18] = test: Renal toxicity in Kunming mouse implanted with mouse H22 cells assessed as increase in serum CRE level at 50 to 200 mg/kg, ig once daily for 12 days measured at 24 hrs post last dose; format: organism-based; details: in vivo, po; in short: as §4
Mus musculus [19] = test: Immunostimulatory activity in Kunming mouse implanted with mouse H22 cells assessed as increase in serum IL-2 level at 50 mg/kg, ig once daily for 12 days measured at 24 hrs post last dose by ELISA; format: functional, organism-based; in short: as §1
Mus musculus [20] = test: Immunostimulatory activity in Kunming mouse implanted with mouse H22 cells assessed as increase in serum IL-6 level at 50 mg/kg, ig once daily for 12 days measured at 24 hrs post last dose by ELISA; format: functional, organism-based; in short: as §1
Mus musculus [21] = test: Immunostimulatory activity in Kunming mouse implanted with mouse H22 cells assessed as increase in serum TNFalpha level at 200 mg/kg, ig once daily for 12 days measured at 24 hrs post last dose by ELISA; format: functional, organism-based; in short: as §1
Mus musculus [22] = test: Immunostimulatory activity in Kunming mouse implanted with mouse H22 cells assessed as increase in serum IFNgamma level at 200 mg/kg, ig once daily for 12 days measured at 24 hrs post last dose by ELISA; format: functional, organism-based; in short: as §1
Mus musculus [23] = test: Decrease in serum VEGF level in Kunming mouse implanted with mouse H22 cells at 50 to 200 mg/kg, ig once daily for 12 days measured at 24 hrs post last dose by ELISA; format: functional, organism-based; in short: as §1
Mus musculus [24] = test: Decrease in serum bFGF level in Kunming mouse implanted with mouse H22 cells at 50 to 200 mg/kg, ig once daily for 12 days measured at 24 hrs post last dose by ELISA; format: functional, organism-based; in short: as §1
H22 [25] = test: Antitumor activity against mouse H22 cells implanted in Kunming mouse assessed as decrease in nuclear to cytoplasmic ratio at 50 to 200 mg/kg, ig once daily for 12 days measured at 24 hrs post last dose by hematoxylin and eosin staining based microscopic method; format: functional, organism-based
In short: (§5)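 H22 cells given 0.2 mL of 1 × 10^6 cells per mL subcutaneously in the right axilla. Treatment began on day 3, […]. Dosing was intragastric in saline, once daily for 12 days, n = 10 per group. Mice were killed 24 h after the last dose. Tumors were fixed in buffered neutral 10% formalin, paraffin-embedded, cut at 4 μm, HE-stained and examined by light microscopy at 400×.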

H22 [26] = test: Antitumor activity against mouse H22 cells implanted in Kunming mouse assessed as necrotic and apoptotic region at 50 to 200 mg/kg, ig once daily for 12 days measured at 24 hrs post last dose by hematoxylin and eosin staining based microscopic method; format: functional, organism-based; in short: as §5
H22 [27] = test: Antitumor activity against mouse H22 cells implanted in Kunming mouse assessed as decrease in hepatoma cell density at 200 mg/kg, ig once daily for 12 days measured at 24 hrs post last dose by hematoxylin and eosin staining based microscopic method; format: functional, organism-based; in short: as §5
Mus musculus [28] = test: Decrease in leukocyte infiltration in Kunming mouse implanted with mouse H22 cells at 50 to 200 mg/kg, ig once daily for 12 days measured at 24 hrs post last dose by hematoxylin and eosin staining based microscopic method; format: functional, organism-based; in short: as §5
Mus musculus [29] = test: Decrease in tumor hemorrhage in Kunming mouse implanted with mouse H22 cells at 50 to 200 mg/kg, ig once daily for 12 days measured at 24 hrs post last dose by hematoxylin and eosin staining based microscopic method; format: functional, organism-based; in short: as §5

Question: For COc1c(O)cc2cc(C(=O)O)n(C)c2c1C1=c2cc(C(=O)O)[nH]c2=C(Cc2cc(C(=O)O)[nH]c2C(=O)O)C(=O)C1=O, which Activity (Mus musculus [1]) is on record?
Answer: The Activity was “Active”.

Question: And the Activity (Mus musculus [2])?
Answer: The Activity was “Active”.

Question: What about the Activity (Mus musculus [3]) of the same compound?
Answer: Its Activity is 7.56 g.

Question: And the Activity (Mus musculus [4])?
Answer: Its Activity is 8.2 g.

Question: What about the inhibition in vivo at 50 mg/kg (H22 [5]) of the same compound?
Answer: Its inhibition in vivo at 50 mg/kg is 32.3%.

Question: And the inhibition in vivo at 200 mg/kg (H22 [6])?
Answer: Its inhibition in vivo at 200 mg/kg is 35%.

Question: And the TGI (H22 [7])?
Answer: Its TGI is “Dose-dependent effect”.

Question: And the Activity_index (Mus musculus [8])?
Answer: Its Activity_index is 3.72%.

Question: And the Activity_index (Mus musculus [9])?
Answer: Its Activity_index is 3.79%.

Question: And the Activity_index (Mus musculus [10])?
Answer: The Activity_index was 0.48%.

Question: And the Activity_index (Mus musculus [11])?
Answer: Its Activity_index is 0.48%.

Question: What about the Activity_index (Mus musculus [12]) of the same compound?
Answer: Its Activity_index is 0.15%.

Question: And the Activity_index (Mus musculus [13])?
Answer: The Activity_index was 0.16%.

Question: And the Activity (Mus musculus [14])?
Answer: Its Activity is “Non-Toxic”.

Question: What about the Activity (Mus musculus [15]) of the same compound?
Answer: Its Activity is “Non-Toxic”.

Question: And the Activity (Mus musculus [16])?
Answer: The Activity was “Non-Toxic”.

Question: What about the Activity (Mus musculus [17]) of the same compound?
Answer: The Activity was “Non-Toxic”.

Question: And the Activity (Mus musculus [18])?
Answer: The Activity was “Non-Toxic”.

Question: What about the Activity (Mus musculus [19]) of the same compound?
Answer: Its Activity is “Active”.

Question: And the Activity (Mus musculus [20])?
Answer: Its Activity is “Active”.

Question: And the Activity (Mus musculus [21])?
Answer: The Activity was “Active”.

Question: And the Activity (Mus musculus [22])?
Answer: The Activity was “Active”.

Question: And the Activity (Mus musculus [23])?
Answer: The Activity was “Active”.

Question: What about the Activity (Mus musculus [24]) of the same compound?
Answer: Its Activity is “Active”.

Question: And the Activity (H22 [25])?
Answer: The Activity was “Active”.

Question: And the Activity (H22 [26])?
Answer: Its Activity is “Active”.

Question: What about the Activity (H22 [27]) of the same compound?
Answer: The Activity was “Active”.

Question: And the Activity (Mus musculus [28])?
Answer: The Activity was “Active”.

Question: What about the Activity (Mus musculus [29]) of the same compound?
Answer: The Activity was “Active”.

From ChEMBL document CHEMBL4257498, “Antitumor effects of melanin from Lachnum YM226 and its derivative in H22 tumor-bearing mice” (Medchemcomm, 2018)
